About 150 (14%) of roughly 1,100 compounds were called active. Another 1% or so got no clear call; they are omitted. Only a sample is shown. Unmarked numbers belong to inactive results.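 The calls were made as follows: active = inhibition above about 50% in both repeat tests (limit read from the data); inconclusive = one repeat under the set limit, the other over it; inactive = both repeats under the set limit.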
Assay: antileishmanial activity against promastigotes – 1 µM repeat of primary hits, confirmation (AID 1258)
Settings: L. major promastigote growth, resazurin fluorescence, 48 h; at 1 µM; active compounds read high
Outline: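 system = Leishmania major promastigote parasites | quantity = 5,000 promastigotes per well | buffer or medium = medium 199 plus 10% heat-inactivated FBS | compound dosing = 1 µM single concentration | timing = 44 h drug plus 4 h dye, 28 °C | read-out = promastigote viability as inhibition relative to DMSO MAX/MIN controls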

| Structure (SMILES) | inhibition |
| --- | --- |
| Cc1nc([N+](=O)[O-])nn1C12CC3CC(CC(Br)(C3)C1)C2 | 38.5% |
| CC(=O)NC1C(OCc2ccccc2)OC(COC(C)=O)C(OC(C)=O)C1OC(C)=O (stereo unspecified) | -7.57% |
| O=C(c1ccc(-c2ccccc2)cc1)C1CCCN(C(=O)c2cncs2)C1 (stereo unspecified) | -12.9% |
| C=CCNc1nnc(SCC(=O)N2CCCCC2)c2ccccc12 | -6.19% |
| N#Cc1ccc(N2Cc3ccccc3/C2=N/C(=O)Nc2ccc(Cl)cc2)cc1 | 14% |
| CN(C)Cc1ccccc1C1(O)c2ccccc2CSc2ccccc21 (stereo unspecified) | -1.45% |
| CCc1ccc(-c2nn(-c3ccccc3)cc2CSC(=N)N)cc1 | 46.8% |
| CS(=O)(=O)Nc1cccc(C2=NN(S(=O)(=O)c3ccccc3)C(c3cccs3)C2)c1 (stereo unspecified) | -8.88% |
| Cc1cccc(-n2c(N)cc(=O)nc2SC(C)C(=O)NC2CCCCC2)c1 (stereo unspecified) | 29.9% |
| O=C(/C=C/Sc1ncn[nH]1)c1ccc(Cl)cc1 | 29.4% |
| CN(C)c1ccc(/C=C2\NC(=S)N(Cc3ccccc3)C2=O)cc1 | -11.8% |
| COc1ccc(COC(=O)c2n[nH]c3ccccc23)cc1F | -13% |
| Cc1nnc(-c2ccc(Oc3ccc(C)c(C)c3)c([N+](=O)[O-])c2)o1 | -11.1% |
| CCCCn1c(=S)[nH]c2cc(S(=O)(=O)N3CCCCC3)ccc21 | 9.63% |
| CN(C)c1ccc(/C=N\S(=O)(=O)c2ccccc2)cc1 | -0.93% |
| COc1ccc(-c2cc(C(F)(F)F)nc(S(C)(=O)=O)n2)cc1OC | 36.4% |
| Cc1nn(-c2ccccc2)c2sc(C(=O)N(Cc3ccco3)C(C)C(=O)NC(C)(C)C)cc12 (stereo unspecified) | -6.73% |
| O=C(c1cccnc1)N(c1cc2sc(=O)oc2c2ccccc12)S(=O)(=O)c1ccccc1 | 95.1% (active) |
| Clc1ccc(-n2nnnc2-c2cnc(-c3ccccn3)nc2-c2cccs2)cc1 | -17.1% |

| Structure (SMILES) | inhibition |
| --- | --- |
| c1ccc2cc(OCCN3CCCC3)ccc2c1 | 12.5% |
| O=C(NC(Cc1c[nH]c2ccccc12)C(=O)N/N=C/c1ccc(Br)cc1)c1cccs1 (stereo unspecified) | -12.7% |
| O=C(Nc1ccc2ccccc2c1)Nc1ccc2snnc2c1 | -30.1% |
| Nc1cccc(-c2cc(-c3ccccc3)nc(-c3cccc(N)c3)n2)c1 | -6.75% |
| CNC(=S)N/N=C/c1cn(Cc2ccc(C)cc2)c2ccccc12 | -4.3% |
| Fc1cc(F)c2nc(Nc3nc4c(F)cccc4s3)sc2c1 | -9.65% |
| CCOC(=O)N1CCN(C(c2cccnc2)c2ccc3cccnc3c2O)CC1 (stereo unspecified) | -7.1% |
| Cc1nn(CC2CC2)c(=O)n1N(C)c1ncc(C(F)(F)F)cc1Cl | -15.7% |
| CCc1nc(C)cn1S(=O)(=O)c1cc(OC)c(C)cc1C | 0.254% |
| CC1(C)CC(=O)c2c(n(S(=O)(=O)c3ccccc3)c3ccc(NS(=O)(=O)c4ccccc4)cc23)C1 | -25.3% |
| N#Cc1ccccc1-n1c(N)c(C(=O)N2CCCC2)sc1=S | -0.236% |
| CC12CCC(C(=O)N(NC(=O)c3ccccc3O)C1=O)C2(C)C (stereo unspecified) | -15.5% |
| Cc1c(Br)cc(C(=O)N2CCCCCC2)c(C)c1C | -3.85% |
| Cc1ccc(Nc2nc(CSc3nnnn3-c3ccccc3)cc(=O)[nH]2)cc1 | -2.73% |
| Cc1cccc(-n2c(C)cc(/C=N/NC(N)=S)c2C)c1 | 15.8% |
| N#Cc1ccc(-c2nc3cc(C#N)c(C#N)cc3nc2-c2ccccc2)cc1C#N | -5.54% |
| CCOC(=O)/C(N=Nc1cc(C(=O)O)cc(C(=O)O)c1)=C(\O)CCl | -4.13% |
| COc1ccc2c(c1)C=CC1(O2)N(CCO)c2ccccc2C1(C)C (stereo unspecified) | -3.93% |
| CC(=O)NC1C(Oc2ccc(C)cc2)OC2COC(c3ccco3)OC2C1O (stereo unspecified) | -11.1% |

| Structure (SMILES) | inhibition |
| --- | --- |
| N#C/C=C\Oc1ccc(Cl)cc1N | -12.9% |
| Cc1ccc(CN(N=Nc2nonc2N)c2nonc2N)c(C)c1 | -2.38% |
| c1ccc(-c2cc(-c3nnc4sc(-c5ccccn5)nn34)[nH]n2)cc1 | 50.6% (active) |
| Cc1nc(N2CCOCC2)c2c(C)c(C(=O)Nc3ccc(C(F)(F)F)cc3)sc2n1 | 15.1% |
| O=C1N(Cc2ccc3c(c2)OCO3)c2ccccc2C1(O)c1c[nH]c2ccccc12 (stereo unspecified) | 0.0749% |
| c1ccc(C2CCC(N3CCC(N4CCCCC4)CC3)CC2)cc1 (stereo unspecified) | 59.2% (active) |
| COC(=O)C1=C(C)N(c2ccc(C)cc2)/C(=C/c2ccc(O)cc2)C1=O | 8.89% |
| CCOC(=O)c1c(C2CC2)csc1NC(=O)CSCc1c(C)noc1C | -3.56% |
| c1ccc(Cc2cc[n+](Cc3ccccc3)cc2)cc1 | -17.2% |
| CCOC(=O)C1=C(CC)Nc2ccccc2N=C1NC(=O)c1cccc(S(=O)(=O)N2CCCC2)c1 | -9.84% |
| CC(C)Cc1nn2c(=O)cc(O)nc2s1 | -1.83% |
| c1ccc(CC2CCN(c3nc4ccccc4n4cnnc34)CC2)cc1 | -11.4% |
| COc1ccc2[nH]c(C)c(CCN(Cc3cccs3)C(=S)Nc3ccccc3OC)c2c1 | 28.7% |
| Cn1c(-c2sc3cc(C(F)(F)F)cnc3c2-c2ccccc2)n[nH]c1=S | -17.6% |
| Cc1cc(/C=C(/C#N)C(=O)Nc2ccc(Cl)cc2)c(C)n1-c1cccnc1 | -3.48% |
| COCCN(CCOC)S(=O)(=O)c1ccc(C(=O)Nc2nc3c(s2)CCc2ccccc2-3)cc1 | -8.24% |
| O=C(CCN1C(=O)c2ccccc2C1=O)Nc1cccc(F)c1 | -12.6% |
| Clc1ccc(C2=CSC3=Nc4cccc5cccc(c45)N23)cc1 | -13.5% |

Reference: PubChem BioAssay AID1258 (University of Pittsburgh Molecular Library Screening Center, 2008)
